# Laboratory results reported in ChEMBL document CHEMBL6083194, “Discovery and evaluation of 3-(2-isocyanobenzyl)-1H-indole derivatives as potential quorum sensing inhibitors for the control of Pseudomonas aeruginosa infections in vitro” (RSC Med Chem, 2024).
# The source made the active and inactive calls. The rule behind the calls is not given here.
# Columns and labels:
# Pseudomonas aeruginosa [1] = assay: Inhibition of biofilm formation in Pseudomonas aeruginosa PAO1 at 6.25 ug/ml incubated for 24 hrs crystal violet staining based assay; format: functional
# How it was run: (§1)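 PAO1 grown statically for 24 h in LB ± compound in 24-well plates. Planktonic cells removed; attached cells stained with 0.05% crystal violet, rinsed, dissolved in 95% ethanol, read at OD570. DMSO negative, resveratrol positive control; SD from three independent experiments.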
# Pseudomonas aeruginosa [2] = assay: Inhibition of biofilm formation in Pseudomonas aeruginosa PAO1 incubated for 24 hrs crystal violet staining based SEM assay; format: functional, organism-based
# Pseudomonas aeruginosa [3] = assay: Anti-virulence effect in Pseudomonas aeruginosa PAO1 assessed as inhibition of EPS production at 25 ug/ml; format: functional; set-up: scale not given: the % may be the effect or the level left; conditions: dose 25 µg/ml
# How it was run: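 PAO1 grown with compound (6.25–25 μg mL−1) in 24-well plates for 24 h at 37 °C and 180 rpm; DMSO and RSV (25 μg mL−1) as controls. Biofilms washed with water, then treated with 0.9% NaCl, 5% phenol and 0.2% hydrazine sulfate. Held 1 h in the dark, read at OD490. Three independent experiments.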
# [4] = Inhibition of quorum sensing system in Pseudomonas aeruginosa PAO1 assessed as reduction in C4-HSL level at 6.25 to 25 ug/ml incubated for 24 hrs by LC-MS/MS method; conditions: dose 6.25-25 µg/ml
# [5] = Inhibition of quorum sensing system in Pseudomonas aeruginosa PAO1 assessed as reduction in 3-oxo-C12-HSL level at 50 ug/ml incubated for 24 hrs by LC-MS/MS method; conditions: dose 50.0 µg/ml
# Pseudomonas aeruginosa [6] = assay: Induction of biofilm eradication in Pseudomonas aeruginosa PAO1 at 6.25 ug/ml by crystal violet staining based assay; format: functional; conditions: dose 6.25 µg/ml
# How it was run: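 PAO1 biofilms grown overnight at 37 °C in LB in 24-well plates, washed with PBS, then fresh LB with compound added and grown overnight again. Washed, methanol-fixed, crystal violet stained, ethanol solubilised, read at OD570. DMSO negative, resveratrol positive control.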
# [7] = Inhibition of quorum sensing system in Pseudomonas aeruginosa PAO1 assessed as reduction in C4-HSL level at 12.5 ug/ml incubated for 24 hrs by LC-MS/MS method; conditions: dose 12.5 µg/ml
# Pseudomonas aeruginosa [8] = assay: Inhibition of biofilm formation in Pseudomonas aeruginosa PAO1 at 12.5 ug/ml incubated for 24 hrs crystal violet staining based assay; format: functional; how it was run: as §1
# Pseudomonas aeruginosa [9] = assay: Downregulation of sucD gene expression in Pseudomonas aeruginosa PAO1 assessed as fold decrease at 25 ug/ml by RT-qPCR analysis; format: functional; conditions: dose 25 µg/ml
# Pseudomonas aeruginosa [10] = assay: Anti-virulence effect in Pseudomonas aeruginosa PAO1 assessed as inhibition of pyocyanin production at 6.25 ug/ml; format: functional; set-up: scale not given: the % may be the effect or the level left; conditions: dose 6.25 µg/ml
# How it was run: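 Overnight PAO1 culture in LB at 37 °C, diluted to OD600 0.05 and subcultured 5–7 h to mid-log phase, then re-diluted to OD600 0.05. Grown 18 h at 37 °C and 200 rpm with compound (6.25, 12.5, 25 μg mL−1) or DMSO. Supernatant extracted into chloroform, back-extracted into 0.2 M HCl, read at 520 nm.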
# Pseudomonas aeruginosa [11] = assay: Antibacterial activity against Pseudomonas aeruginosa PAO1 by serial dilution method; format: functional
# How it was run: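 PAO1 in LB, 37 °C. MIC by CLSI 2-fold serial dilution in Mueller–Hinton broth, inoculum 1–5 × 10^5 CFU mL−1, DMSO stocks. Growth curves: overnight culture diluted to OD600 = 0.05, subcultured to mid-log, rediluted to OD600 = 0.05, 3 mL with compound; OD620 read at 1, 3, 5, 7, 9, 11 and 24 h at 37 °C; DMSO negative control.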
# Pseudomonas aeruginosa [12] = assay: Downregulation of pqsR gene expression in Pseudomonas aeruginosa PAO1 assessed as fold decrease at 25 ug/ml by RT-qPCR analysis; format: functional; conditions: dose 25 µg/ml
# [13] = Inhibition of quorum sensing system in Pseudomonas aeruginosa PAO1 assessed as reduction in C4-HSL level at 50 ug/ml incubated for 24 hrs by LC-MS/MS method; conditions: dose 50.0 µg/ml
# Pseudomonas aeruginosa [14] = assay: Downregulation of PA5439 gene expression in Pseudomonas aeruginosa PAO1 assessed as fold decrease at 25 ug/ml by RT-qPCR analysis; format: functional; conditions: dose 25 µg/ml
# Pseudomonas aeruginosa [15] = assay: Downregulation of sodB gene expression in Pseudomonas aeruginosa PAO1 assessed as fold decrease at 25 ug/ml by RT-qPCR analysis; format: functional; conditions: dose 25.0 µg/ml
# [16] = Inhibition of quorum sensing system in Pseudomonas aeruginosa PAO1 assessed as reduction in 3-oxo-C12-HSL level at 6.25 to 25 ug/ml incubated for 24 hrs by LC-MS/MS method; conditions: dose 6.25-25 µg/ml
# [17] = Cytotoxicity against MEF at 100 to 1024 ug/ml; format: toxicity, cell-based; conditions: mouse, dose 100-1024 µg/ml
compound,measurement,setting,value
Cc1cccc(C#N)c1Cc1c[nH]c2ccccc12,inhibition at 6.25 µg/mL,Pseudomonas aeruginosa [1],32%
same,inhibition,Pseudomonas aeruginosa [2],Dose-dependent-effect
same,Activity,Pseudomonas aeruginosa [3],37%
same,inhibition,[4],Active
same,inhibition,[5],41%
same,Activity,Pseudomonas aeruginosa [6],43%
same,inhibition,[7],61%
same,inhibition at 12.5 µg/mL,Pseudomonas aeruginosa [8],53%
same,fold change (FC),Pseudomonas aeruginosa [9],5.65
same,Activity,Pseudomonas aeruginosa [10],41%
same,MIC,Pseudomonas aeruginosa [11],96 µg/mL
same,fold change (FC),Pseudomonas aeruginosa [12],7.41
same,inhibition,[13],19%
same,fold change (FC),Pseudomonas aeruginosa [14],10.87
same,fold change (FC),Pseudomonas aeruginosa [15],1.82
same,inhibition,[16],Active
same,Activity,[17],Toxic
